Measured values: ChEMBL document CHEMBL4390639, “Design, Synthesis, and Biological Evaluation of Novel Allosteric Protein Disulfide Isomerase Inhibitors” (J Med Chem, 2019)

Tests used:
U-87 MG [1] = experiment: Down regulation of HLA-DQB1 gene expression in human U87MG cells at 16 uM incubated for 4 hrs followed by bromouridine addition during last 30 mins of incubation by TRIzol-reagent based Bru-Seq analysis relative to control; assay type: functional, U-87MG ATCC
Outline: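 U87MG cells exposed to compound or DMSO vehicle for 4 h, with 2 mM bromouridine added for the final 30 min. Total RNA isolated with TRIzol; Bru-labelled nascent RNA captured on anti-BrdU antibody-conjugated magnetic beads and sequenced. Transcript abundance expressed as RPKM relative to DMSO. Experiment performed once.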

U-87 MG [2] = experiment: Down regulation of AC010931.3 gene expression in human U87MG cells at 16 uM incubated for 4 hrs followed by bromouridine addition during last 30 mins of incubation by TRIzol-reagent based Bru-Seq analysis relative to control; assay type: functional, U-87MG ATCC

Structure (SMILES): COC(=O)c1cccc(/C=C/C(=O)c2cccc(O)c2)c1
- fold change (FC) (U-87 MG [1]): 3.7
- fold change (FC) (U-87 MG [2]): 3.2
